# Screens as filed in PubChem.
# S1P3 antag: S1P3 receptor antagonists, primary screen, cell-based. Sphingosine 1-phosphate receptor 3 (Homo sapiens), Q99500. CHO S1P3 NFAT-BLA reporter, FRET fluorescence, antagonist mode. inhibition, % at 4.98 µM. 170,000 tested, 0.27% active. AID 485, 2006;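 active = inhibition above the plate cutoff, the mean inhibition of test wells on that plate plus 3 SD, cut at about 28% in these data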;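 note: cells challenged with S1P at its EC80 of 0.8 µM; blue over green emission ratio from cleaved BLA substrate after 4 h stimulation; 0% = S1P-stimulated wells and 100% = unstimulated DMSO-only wells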
# S1P4 ag: S1P4 receptor agonists, primary screen, cell-based. activation, % at 4.98 µM. S1P4-expressing cell line, agonist reporter assay. 220,000 tested, 0.35% active. AID 1509, 2009; in the data active = activation above about 11%;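 note: 0% = DMSO vehicle and 100% = reference agonist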
# L major viab: Leishmania major promastigote growth inhibition, primary screen | 200,000 tested, 9% active | Leishmania major promastigotes, resazurin fluorescence viability | inhibition, % at 10 µM | AID 1063, 2008; in the data active = inhibition above about 50%;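 note: promastigotes grown with compound for 44 hours at 28 °C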
# S1P4 antag: S1P4 receptor antagonists, primary screen, cell-based; Sphingosine 1-phosphate receptor 4 (Homo sapiens), O95977; S1P4-expressing cells, antagonist mode, reporter read-out; inhibition, % at 4.98 µM; 220,000 tested, 0.26% active; in the data active = inhibition above about 29%;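 note: 0% = wells stimulated with agonist and 100% = vehicle wells without agonist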
# MDM2 E3 inh: MDM2-luciferase reporter signal enhancers, primary screen, MDM2 E3 ligase inhibitor project, cell-based, luminescence, 1536-well; E3 ubiquitin-protein ligase Mdm2 (Homo sapiens), Q00987; cell-based MDM2 ubiquitination luciferase reporter, 2 h; 0 = plate control, 100 = twice control, blank-subtracted; signal enhancement, % at 5 µM; 210,000 tested, 0.11% active;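 active = signal enhancement of 30% or more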;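 note: luminescence tracks abundance of the self-degrading MDM2-luciferase fusion protein; higher signal means inhibition of MDM2 E3 ligase activity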
# Target sequence (Q00987 whole entry, looked up, the tested form may be a part): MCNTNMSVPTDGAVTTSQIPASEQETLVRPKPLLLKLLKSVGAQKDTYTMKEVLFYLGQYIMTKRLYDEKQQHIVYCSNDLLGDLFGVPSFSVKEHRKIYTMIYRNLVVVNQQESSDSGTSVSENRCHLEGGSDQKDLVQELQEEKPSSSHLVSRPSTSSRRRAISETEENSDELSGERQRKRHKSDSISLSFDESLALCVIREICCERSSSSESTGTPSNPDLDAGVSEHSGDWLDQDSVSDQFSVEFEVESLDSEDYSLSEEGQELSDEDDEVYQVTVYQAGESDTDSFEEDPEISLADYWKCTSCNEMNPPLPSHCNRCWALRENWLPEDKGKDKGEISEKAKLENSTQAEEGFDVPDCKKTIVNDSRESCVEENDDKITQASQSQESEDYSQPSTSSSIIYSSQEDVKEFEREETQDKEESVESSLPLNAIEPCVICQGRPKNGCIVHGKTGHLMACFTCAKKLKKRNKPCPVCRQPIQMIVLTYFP
#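 Test system: mammalian cells stably expressing self-ubiquitinating, self-degrading MDM2 E3–luciferase fusion; Amount: 2000 cells in each well; Medium: DMEM; Schedule: 4 h settle plus 2 h compound, 37 °C; Technique: SteadyLite luciferase luminescence after 15 min room-temperature reagent incubation; Benchmarks: plate control and blank wells.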
# The depositor's hits bear a star; x = not tested or not shown. Shown is part of a subset that was picked to be rich in hits.
SMILES,S1P3 antag,S1P4 ag,L major viab,S1P4 antag,MDM2 E3 inh
O=C(CCl)Nc1ccccc1Sc1ccc(Cl)cc1,x,1,16,10,-18
Cc1csc(NC(=O)c2cc([N+](=O)[O-])cc([N+](=O)[O-])c2)n1,-25,2,94*,-12,-1
CCOC(=O)c1cc(CC)sc1/N=C/c1c(O)ccc2ccccc12,-2,1,64*,-5,11
CCCN(CC1CC1)C(=O)COC(=O)c1[nH]c(C)c(C(=O)OCC)c1C,x,1,80*,-6,-21
O=C(CCNS(=O)(=O)c1ccc(Br)s1)Nc1ccc(Cl)cc1,x,-2,81*,1,-5
Oc1[nH]c2ccccc2c1N=NC(=S)N1CCOCC1,8,-2,x,24,31*
CC1CCN(c2nc3ccccc3nc2N2CCC(C)CC2)CC1,x,1,-7,-13,-16
Cc1ccc(CC2SC(=Nc3ccccc3)N(c3ccccc3)C2=O)cc1 (stereo unspecified),16,0,53*,-20,-1
Fc1ccccc1COc1cccc(/C=N/n2cnnc2)c1,21,4,0,1,13
CCN1C(=O)/C(=C\C(=O)c2cccs2)c2cc(Br)ccc21,8,0,100*,6,-12
Cc1ccc(C2C3CSCC=C3C(C#N)=C(N)C2(C#N)C#N)cc1 (stereo unspecified),10,0,61*,5,-16
Cc1ccccc1NS(=O)(=O)c1cc(S(C)(=O)=O)ccc1C,-4,0,54*,-24,2
CCOC(=O)c1c(-c2ccc(C)o2)csc1NC(=O)CN1CCOCC1,x,1,89*,-5,-4
Cc1c2c(c(C)n1C)C(C(=O)NC1CCCCC1)N(Cc1ccccc1)C2=O (stereo unspecified),-3,3,14,-3,-10
O=C(COc1ccccc1)N1CCN(S(=O)(=O)c2ccc(Cl)cc2)CC1,x,0,-10,-4,-13
Cc1c(C(=O)N2CCOCC2)sc2nc(-c3ccccc3)cn12,5,0,-5,-13,-9
COc1ccc2[nH]c(=O)c(C(c3nnnn3C(C)(C)C)N(Cc3ccco3)CC3CCCO3)cc2c1 (stereo unspecified),-14,1,2,1,6
COc1ccc(CCn2cnc(=O)c(C#N)c2C)cc1OC,4,3,-4,-9,-5
Clc1ccc(OCCOCCN2CCc3ccccc3C2)c(Cl)c1,3,-2,88*,-6,-9
C/C(=N/OC(=O)c1ccccc1)c1oc(C)nc1C,2,0,x,-7,-8
CCNC(=S)N/N=C/c1ccc(OCc2ccc(C(=O)OC)cc2)cc1,2,1,-5,-6,6
COc1ccc(-c2csc(-c3cccnc3)n2)cc1C,-1,0,80*,-5,11
COC(=O)[C@@]1(Cc2ccc(OC)cc2)[C@H]2c3cc(C(=O)N4CCCC4)n(Cc4ccc(OC)c(OC)c4)c3C[C@H]2CN1C(=O)c1ccccc1,1,1,34,-10,x
Cc1ccc(S(=O)(=O)/N=C2\C(=O)c3ccccc3C([O-])=C2n2cc[n+](CCC(C)C)c2)cc1,x,-1,88*,-65,1
CCC(=O)c1ccc(OCC(O)CN(CCc2ccccc2)Cc2ccccc2)cc1 (stereo unspecified),x,1,100*,-13,-1
SMILES,S1P3 antag,S1P4 ag,L major viab,S1P4 antag,MDM2 E3 inh
O=C1/C(=C/c2ccc(F)cc2)Oc2cc(OC(=O)N3CCOCC3)ccc21,-6,1,x,-2,-1
CCNc1nc(NC(C)C)nc(SCCOc2ccc(C)cc2)n1,x,2,50,5,-9
COc1ccc(CCNC(=O)CSc2nc3[nH]ncc3c(=O)n2-c2ccccc2Br)cc1OC,-1,2,2,2,-3
CC(C)Sc1nnc([C@H](Cc2c[nH]c3ccccc23)NC(=O)OC(C)(C)C)o1,x,0,6,13,-10
COc1ccc2[nH]c(=O)c(CN(C(=O)NC3CCCCC3)C3CCCC3)cc2c1,-30,2,100*,-19,10
Cc1ccc(S(=O)(=O)N(C)C)cc1NC(=S)NNC(=O)C(N)=O,-9,2,-8,-13,5
COc1ccc(N/N=C(/N=Nc2nc(C)cc(=O)[nH]2)c2ccccc2)cc1,x,2,100*,-5,-14
CC(C)(C)c1ccccc1NC(=O)c1c(O)c2cccc3c2n(c1=O)CC3,-16,0,14,-1,-5
Clc1ccc(CNCCC2=CCCCC2)cc1,x,-3,90*,-8,-13
CCCCC(=O)Nc1ccc(Cl)cn1,11,-1,-1,-16,-8
c1ccc(CN2CCC3(CC2)Nc2ccccc2S3)cc1,2,-1,x,4,-13
CCOC(=O)Cn1nnnc1C(CC)N(Cc1cccs1)Cc1cc2cc(C)ccc2[nH]c1=O (stereo unspecified),-35,0,95*,-20,-4
O=C(COc1ccc2ccccc2c1)Nc1ccc(S(=O)(=O)N2CCCCCC2)cc1,x,-2,-7,-7,x
COc1ccc(C2=Nc3ccccc3OC2)cc1,x,2,98*,-1,-9
COc1ccc(N2C(=O)C3[C@@H](C2=O)C2(Cl)C(Cl)=C(Cl)C3(Cl)C2(OC)OC)cc1 (stereo partly specified),-4,-1,-2,-20,-8
S=C(Nc1ccc(Cl)cc1)N(CCCN1CCOCC1)Cc1ccco1,-7,0,96*,-6,1
Cc1ccc(C2CC(c3ccccc3)=NN2c2ccccc2)o1 (stereo unspecified),-5,1,100*,-8,3
CCOC(=O)N1CCN(C(=O)c2ccc(OC(C)=O)cc2)CC1,8,-1,-1,-9,-35
O=C(NC1(C(=O)NC2CCCCC2)CCCCC1)c1ccc2c(c1)OCO2,x,1,93*,-14,-12
CCC(=O)Nc1cccc(-n2nnnc2SCC(=O)c2ccc(C)c(C)c2)c1,2,-3,99*,-2,-9
COc1ccc(/C=C(\C#N)C(=O)NCCc2ccccc2)cc1OCc1ccccc1,-3,1,96*,-3,23
